Screens as filed in PubChem.
Rows were chosen to be rich in hits. Some 9.4% of all compounds tested hit in one or more screens of this group.
CSC inhib: cancer stem cell inhibition. cancer stem cell-like cells viability, luminescence. inhibition, % at 7.5 µM. AID 2717. 300,000 compounds, 1.1% hits; in the data active means inhibition above about 75%; inconclusive means no clear call, values can overlap the other calls; tested in HMLE shEcad cells
Lmaj promast: Leishmania major promastigote growth inhibition; Leishmania major promastigotes, resazurin fluorescence viability; inhibition, % at 10 µM; 200,000 compounds, 9% hits; in the data active means inhibition above about 50%;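 further: promastigotes grown with compound for 44 hours at 28 °C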
Mdm2 MdmX PPI: human Mdm2/MdmX binding inhibition; inhibition, % at 8 µM; 330,000 compounds, 3% hits; SaOS-2 split-luciferase Mdm2/MdmX complementation, luminescence; O15151+Q00987; AID 485346;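 active means inhibition of at least 50% at 8 µM in the primary screen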
Target sequence (O15151 whole entry, looked up): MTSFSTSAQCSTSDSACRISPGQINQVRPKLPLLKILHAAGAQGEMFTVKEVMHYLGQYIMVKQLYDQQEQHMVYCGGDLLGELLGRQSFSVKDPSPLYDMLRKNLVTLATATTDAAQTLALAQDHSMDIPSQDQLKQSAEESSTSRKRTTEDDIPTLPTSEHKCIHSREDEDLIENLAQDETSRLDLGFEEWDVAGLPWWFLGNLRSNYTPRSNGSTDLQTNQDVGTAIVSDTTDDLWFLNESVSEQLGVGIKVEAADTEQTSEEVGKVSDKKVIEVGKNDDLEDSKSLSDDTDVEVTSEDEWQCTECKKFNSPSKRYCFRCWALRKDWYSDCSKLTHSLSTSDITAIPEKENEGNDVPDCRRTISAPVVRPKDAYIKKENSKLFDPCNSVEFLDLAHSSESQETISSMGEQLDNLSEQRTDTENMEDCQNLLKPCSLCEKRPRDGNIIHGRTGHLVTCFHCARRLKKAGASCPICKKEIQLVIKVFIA
Target sequence (Q00987 whole entry, looked up): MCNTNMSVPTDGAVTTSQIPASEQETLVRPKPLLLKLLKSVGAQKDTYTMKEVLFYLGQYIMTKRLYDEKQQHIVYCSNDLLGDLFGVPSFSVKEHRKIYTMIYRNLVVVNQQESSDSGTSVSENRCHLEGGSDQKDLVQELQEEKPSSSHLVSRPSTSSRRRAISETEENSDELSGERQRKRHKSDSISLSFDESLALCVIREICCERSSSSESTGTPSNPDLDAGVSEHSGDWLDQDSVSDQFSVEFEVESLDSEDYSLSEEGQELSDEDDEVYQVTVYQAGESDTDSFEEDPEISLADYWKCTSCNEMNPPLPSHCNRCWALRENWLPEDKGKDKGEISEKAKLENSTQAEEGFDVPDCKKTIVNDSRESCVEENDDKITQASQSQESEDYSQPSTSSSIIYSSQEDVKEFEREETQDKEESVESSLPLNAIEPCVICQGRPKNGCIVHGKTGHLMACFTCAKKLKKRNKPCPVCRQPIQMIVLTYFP
T cruzi repl: blocks replication of Trypanosoma cruzi. T. cruzi beta-gal in NIH3T3, luminescence, 90 h. inhibition, % (concentration not given with the values). 300,000 compounds, 1.4% hits. AID 1885;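 active means mean inhibition across valid replicates above about 55%, limit read from the data; inconclusive means mean below that limit but half or more replicates reach it; inactive means mean below it, under half of replicates reach it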;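 further: signal also drops with host cell toxicity which is not excluded here; 0% = plate median of DMSO wells and 100% = zero luminescence signal; higher percent means less beta-gal luminescence so fewer parasites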
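assay system = mouse NIH/3T3 fibroblasts infected with β-gal-expressing T. cruzi Tulahuen C4 | input = 5,000 NIH/3T3 host cells per well | buffer or medium = DMEM plus 2% FBS | timing = 3 h host attachment, then at least 90 h co-culture | measured by = GalScreen luminescence, 60 min | evaluation = luminescence reflecting intracellular parasite burden, expressed as percent inhibition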
Beta cell apopt: blocks beta cell apoptosis; protection from apoptosis, % (test concentration not listed); 300,000 compounds, 0.8% hits; INS-1E cytokine-induced death, ATP luminescence, 48 h; percent of positive-control rescue, neutral wells zero;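 active means Every replicate reaches about 75%, or at least half do and their mean reaches it too, limit read from the data; inconclusive means At least half of replicates reach the limit but their mean does not; inactive means Under half of replicates reach the limit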;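 further: 0% = cytokine-treated negative control wells and 100% = positive control rescue; higher means more ATP so stronger rescue from cytokine killing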
SKKanGAS inh: blocks kanamycin growth of S. pyogenes SKKanGAS strain; 300,000 compounds, 1.3% hits; inhibition, % at 7.5 µM; AID 1662; BacTiter-Glo, 6 h;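 active means mean replicate score, as percent of positive control median, at least 50; inconclusive means mean below 50 but one replicate at or above 50; inactive means mean and every replicate below 50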;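 further: strain carries kanamycin resistance gene driven by streptokinase promoter and grows in 40 µg/ml kanamycin; loss of luminescence reflects streptokinase promoter inhibition or plain growth inhibition; 0% = median of DMSO wells and 100% = positive control at its reference dose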
Mdm2 MdmX conf: confirmation of human Mdm2/MdmX interaction inhibitors; Mdm2-MdmX binding, luminescent assay; shares compounds with Mdm2 MdmX PPI; 10,000 compounds, 55% hits; inhibition, % at 8 µM; AID 489028; in the data active means inhibition above about 40%
Full FLuc ctr: full-length luciferase inhibition in Mdm2/MdmX counter-screen | shares compounds with Mdm2 MdmX PPI | SaOS-2 full-length luciferase counterscreen, luminescence | inhibition, % at 8 µM | 6,200 compounds, 77% hits;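 active means mean inhibition at 8 µM reaching about 37%, which flags the compound as non-specific, limit read from the data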;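 further: p53-null SaOS-2 cells with luciferase driven by a doxycycline-inducible promoter; compound on cells about two nights before reading with doxycycline added after day one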
An asterisk follows results filed as active.

Screening COc1cccc(NC(=O)c2cc3c(=O)n4ccccc4nc3n(CC(C)C)c2=N)c1 returned CSC inhib 5.4, Lmaj promast 4.1, Mdm2 MdmX PPI 74.0*, T cruzi repl 9.8, Beta cell apopt -0.7, SKKanGAS inh 3.2, Mdm2 MdmX conf 68.5* and Full FLuc ctr 41.1*.
`Cc1cc(C)cc(OCC(O)CN2CCN(C(=O)c3ccco3)CC2)c1` (stereo not given) gave CSC inhib -19.3, Mdm2 MdmX PPI 1.0, T cruzi repl 7.4, Beta cell apopt 4.2 and SKKanGAS inh -0.1.
`O=C(CCn1c(=O)oc2ccccc21)Nc1cccc(Br)c1` gave CSC inhib -3.4, Mdm2 MdmX PPI 23.1, T cruzi repl 10.3, Beta cell apopt -3.6 and SKKanGAS inh -4.0.
Screening O=C(Cn1ccc2ccccc2c1=O)NCC(=O)Nc1ccc(F)cc1F returned CSC inhib -2.9, Mdm2 MdmX PPI -4.1, T cruzi repl -9.6, Beta cell apopt -0.7 and SKKanGAS inh -27.9.
Screening O=C(NCc1ccccc1CN1CCOCC1)c1ccc(-n2cccn2)cc1 returned CSC inhib -7.1, Mdm2 MdmX PPI -4.6 and Beta cell apopt 3.6.
`CC(C)(C)OC(=O)NCCCCCNC(=O)c1nc[nH]c1C(=O)NCC(=O)OCc1ccccc1` gave CSC inhib 9.1, Mdm2 MdmX PPI 65.6*, Beta cell apopt -3.2, Mdm2 MdmX conf 45.5* and Full FLuc ctr 50.2*.
For O=C(NCCCN1CCOCC1)c1ccc(/C=C2\Oc3ccccc3N(Cc3ccccc3F)C2=O)cc1 the results were CSC inhib 43.0, Mdm2 MdmX PPI 47.8, T cruzi repl 13.6, Beta cell apopt -3.2 and SKKanGAS inh 14.3.
O=C(NCc1ccccn1)C(=O)NCC1OCCN1S(=O)(=O)c1ccc([N+](=O)[O-])cc1 (stereo not given) was read as CSC inhib -11.6, Mdm2 MdmX PPI 6.1, T cruzi repl 19.3, Beta cell apopt -7.4 and SKKanGAS inh 0.8.
`CCn1c(SCC(=O)Nc2cc(C)on2)nc2sc3c(c2c1=O)CCCC3` gave CSC inhib -0.6, Lmaj promast -0.1, Mdm2 MdmX PPI 75.9*, T cruzi repl -1.4, Beta cell apopt 81.9*, SKKanGAS inh -0.8, Mdm2 MdmX conf 54.5* and Full FLuc ctr 16.0.
CC(=O)N/C(=C\c1ccccc1)C(=O)OCCCOC(=O)/C(=C/c1ccccc1)NC(C)=O was read as CSC inhib -5.3, Mdm2 MdmX PPI 29.4, T cruzi repl 2.5, Beta cell apopt -4.4 and SKKanGAS inh 5.7.
For CC(C)c1c(C(=O)N/N=C/c2ccccc2OCc2c(F)cccc2Cl)nnn1-c1nonc1N the results were CSC inhib 65.0, Mdm2 MdmX PPI 56.6*, T cruzi repl 6.0, Beta cell apopt 17.7, SKKanGAS inh 30.9, Mdm2 MdmX conf 52.3* and Full FLuc ctr 55.2*.
Screening CCNc1cc(N2CCCC2)ccc1[N+](=O)[O-] returned CSC inhib 9.6, Lmaj promast 1.7, Mdm2 MdmX PPI 51.1*, T cruzi repl -1.9, Beta cell apopt 2.5, SKKanGAS inh -4.2 and Mdm2 MdmX conf 8.8.
For COc1cccc(N=Nc2c(C)[nH]n(-c3ccccc3)c2=O)c1 the results were CSC inhib 3.5, Mdm2 MdmX PPI -118.0, T cruzi repl 11.8 and SKKanGAS inh 1.8.
Screening COc1cccc(N=Nc2ccc(O)c3ncccc23)c1 returned CSC inhib 123.3*, Mdm2 MdmX PPI 81.9*, T cruzi repl 34.4, Beta cell apopt 104.3*, SKKanGAS inh 79.5*, Mdm2 MdmX conf 92.0* and Full FLuc ctr 20.6.
For Fc1ccc(-n2nnc(-c3nccs3)n2)cc1 the results were CSC inhib 14.2, Lmaj promast -2.8, Mdm2 MdmX PPI -132.9, T cruzi repl -18.9, Beta cell apopt 5.5 and SKKanGAS inh 4.9.
Screening CCOc1cc(-c2c(C#N)c(N)nc3c2CCc2ccccc2-3)ccc1O returned CSC inhib -0.4, Lmaj promast 90.3*, Mdm2 MdmX PPI 81.1*, T cruzi repl 21.3, Beta cell apopt 6.5, SKKanGAS inh 3.8, Mdm2 MdmX conf 78.5* and Full FLuc ctr 51.0*.
For COc1ccccc1N(C)S(=O)(=O)c1ccc(Cl)c(C(=O)NCc2ccco2)c1 the results were CSC inhib -2.2, Mdm2 MdmX PPI 28.8 and Beta cell apopt 3.6.
For Cc1nc(NCc2ccco2)c2c3c(sc2n1)CCC3 the results were CSC inhib 2.4, Lmaj promast 14.3, Mdm2 MdmX PPI 71.7*, T cruzi repl -19.3, Beta cell apopt -20.4, SKKanGAS inh 5.3 and Mdm2 MdmX conf 32.7.
CC1(C)N=C(N)N=C(N)N1c1ccc(Oc2ccc(Cl)cc2)c(Cl)c1 was read as CSC inhib 89.3*, Mdm2 MdmX PPI 67.1*, T cruzi repl 55.5*, Beta cell apopt 2.2, SKKanGAS inh 93.9*, Mdm2 MdmX conf 50.0* and Full FLuc ctr 87.8*.
For CC(=O)Nc1ccc2c(c1)CCc1ccccc1-2 the results were CSC inhib -8.3, Mdm2 MdmX PPI -3.2, T cruzi repl -3.0, Beta cell apopt -3.9 and SKKanGAS inh 0.4.
Screening Cc1ccc(N(C)S(=O)(=O)c2cccc(C(=O)N(C)Cc3cnn(-c4ccccc4)c3)c2)cc1 returned Mdm2 MdmX PPI 66.4*, Mdm2 MdmX conf 47.2* and Full FLuc ctr 96.4*.
`Nc1ncnc(NCc2ccc(F)cc2)c1[N+](=O)[O-]` gave CSC inhib -14.9, Lmaj promast -2.7, Mdm2 MdmX PPI 68.6*, T cruzi repl -11.3, Beta cell apopt -24.4, SKKanGAS inh -3.3, Mdm2 MdmX conf 61.5* and Full FLuc ctr 27.0.
Screening O=C(NNC1=C(C(=O)C(F)(F)F)CCC1)c1ccc(Cl)cc1 returned CSC inhib 81.9*, Lmaj promast 16.2, Mdm2 MdmX PPI 51.9*, T cruzi repl 2.8, Beta cell apopt 8.7, SKKanGAS inh 101.0*, Mdm2 MdmX conf 55.0* and Full FLuc ctr 75.5*.
CCOC(=O)C1CCN(C(=O)Cn2nc(C)n3cccc3c2=O)CC1 was read as CSC inhib 11.3, Mdm2 MdmX PPI -14.3, T cruzi repl -6.5, Beta cell apopt 2.8 and SKKanGAS inh 2.0.
